27 compounds from ChEMBL document CHEMBL1135790, “2-Substituted 4-(thio)chromenone 6-O-sulfamates: potent inhibitors of human steroid sulfatase” (J Med Chem, 2002) can be followed below.

Series [1] deals with T1, Steryl-sulfatase (Homo sapiens, UniProt P08842).
T1 sequence (P08842 whole entry): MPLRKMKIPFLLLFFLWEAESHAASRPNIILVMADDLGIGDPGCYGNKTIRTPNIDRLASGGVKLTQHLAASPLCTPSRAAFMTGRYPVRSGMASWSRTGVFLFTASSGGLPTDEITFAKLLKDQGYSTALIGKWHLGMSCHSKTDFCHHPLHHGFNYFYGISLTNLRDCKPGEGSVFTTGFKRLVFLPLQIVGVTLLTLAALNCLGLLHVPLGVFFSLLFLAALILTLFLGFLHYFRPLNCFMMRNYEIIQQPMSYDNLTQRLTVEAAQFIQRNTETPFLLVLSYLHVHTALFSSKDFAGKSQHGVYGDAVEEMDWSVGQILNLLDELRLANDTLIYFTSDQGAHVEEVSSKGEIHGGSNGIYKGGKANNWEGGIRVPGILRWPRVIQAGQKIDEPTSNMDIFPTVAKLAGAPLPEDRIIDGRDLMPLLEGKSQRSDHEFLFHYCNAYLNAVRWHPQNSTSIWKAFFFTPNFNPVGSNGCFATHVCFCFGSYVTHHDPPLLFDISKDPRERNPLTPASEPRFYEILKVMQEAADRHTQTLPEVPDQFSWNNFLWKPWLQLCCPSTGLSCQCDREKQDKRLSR
Description: Inhibitory activity against purified human steroid sulfatase (STS). The method, boiled down: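 Human STS from stably transfected recombinant CHO cells, microsomal fraction solubilized in Triton X-100 and purified by chromatography to >95%. Enzyme (0.6 units) mixed with 4-MUS, 0.75 mM before mixing, in 0.1 M Tris-HCl pH 7.5, 0.1% Triton. Compounds at graded concentrations from ethanol stocks (final ethanol ≤2%). Incubation 60 min, 37 °C. Stopped with 0.2 M NaOH. Fluorescence ex 355/em 448 nm. IC50 from nonlinear regression; mean of triplicates.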

A short description of series [2]: Rate constant of inactivation.
A short description of series [3]: Inhibition constant as dissociation constant of the noncovalent (STS) enzyme-inhibitor complex. Type of series: ADME. The method, boiled down:
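Human placental microsomes (about 10 mg/mL protein) preincubated with inhibitor dilutions in 0.1 M Tris-HCl pH 7.5 for 1-20 min. Free inhibitor removed with dextran-coated charcoal. Residual activity measured in the supernatant with 4-MUS (1.5 mM before mixing), 20 min at 37 °C, stopped with NaOH, ex 355/em 460 nm. kapp from double-exponential fits. KI and kinact from a double-reciprocal plot of kapp against inhibitor concentration.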

Series [4] can be described thus: Ratio of kinact (rate constant of inactivation) to that of KI (inhibition constant) indicates efficacy of irreversible inhibition.

pIC50, pKi: −log10 of the molar value.

With `CCCCCC12CCC(c3cc(=O)c4cc(OS(N)(=O)=O)ccc4o3)(CC1)CC2`, the negative logarithm of the IC50 (pIC50) (as a rule, the negative decadic logarithm of the IC50, by convention in mol/L) in series [1] is 7.96. Further, in series [2], the inactivation rate constant (kinact) (usually the rate constant of inactivation at saturating inhibitor) was 0.074 s⁻¹. The pKi (usually −log10 of the Ki, conventionally taken in molar units) in series [3] is 6.30.

In the case of `NS(=O)(=O)Oc1ccc2c(c1)CCC(C1CCCCC1)O2` (centres undefined), the negative-log IC50 (pIC50) in series [1] is 4.95. Besides, the kinact in series [2] is 0.016 s⁻¹. In series [3], this compound gave a pKi of 4.49.

On to `NS(=O)(=O)Oc1ccc2c(=O)c(-c3ccccc3)coc2c1`, for which the negative logarithm of the IC50 (pIC50) in series [1] is 6.36.

Compound `NS(=O)(=O)Oc1ccc2oc(C3C4CC5CC3CC5C4)cc(=O)c2c1` (centres undefined) showed a pIC50 in series [1] of 7.96. Further, the kinact in series [2] was 0.042 s⁻¹. Also, the pKi in series [3] was 6.66.

As to `CCCCCCCCCc1cc(=O)c2cc(OS(N)(=O)=O)ccc2o1`, the pIC50 in series [1] was 6.39. Besides, the kinact in series [2] was determined as 0.006 s⁻¹. Also, the “K inact/Ki” value in series [4] is recorded as 0.35 10e4 M-1 s-1. This compound had a negative logarithm of the Ki (pKi) in series [3] of 5.77.

Take `NS(=O)(=O)Oc1ccc2oc(C3CCCC3)cc(=O)c2c1`: the pIC50 in series [1] was 6.87. Moreover, in series [2], the maximal inactivation rate constant (kinact) was 0.011 s⁻¹. Moreover, the pKi in series [3] was 6.14.

With `NS(=O)(=O)Oc1ccc2c(c1)C(O)CC(C1CCCCC1)O2` (centres undefined), the pIC50 in series [1] was 4.61. For the same compound, the kinact in series [2] was found to be 0.018 s⁻¹. The compound also showed a pKi in series [3] of 4.27.

Consider `CCCc1cc(=O)c2ccc(OS(N)(=O)=O)cc2o1`, for which the pIC50 in series [1] is < 4.00.

In series [1], `NS(=O)(=O)Oc1ccc2oc(-c3ccccc3)cc(=O)c2c1` had a pIC50 of 6.17.

Take `CC(C)(C)c1cc(=O)c2cc(OS(N)(=O)=O)ccc2s1`: the pIC50 in series [1] was 8.25.

As for `NS(=O)(=O)Oc1ccc2oc(CCc3ccccc3)cc(=O)c2c1`, in series [1], the pIC50 is 6.72.

On to `NS(=O)(=O)Oc1ccc2sc(C34CC5CC(CC(C5)C3)C4)cc(=O)c2c1`, for which the negative logarithm of the IC50 (pIC50) in series [1] was 9.47. Further, the kinact in series [2] was determined as 0.115 s⁻¹. The compound also had a negative-log Ki (pKi) in series [3] of 6.68.

Turning to `CC(C)(C)c1cc(=O)c2cc(OS(N)(=O)=O)ccc2o1`, the negative-log IC50 (pIC50) in series [1] is 7.66. Besides, in series [2], the inactivation rate constant (kinact) stood at 0.07 s⁻¹. The same compound had a pKi in series [3] of 6.05.

Consider `NS(=O)(=O)Oc1ccc2oc(Cc3ccccc3)cc(=O)c2c1`, for which the negative logarithm of the IC50 (pIC50) in series [1] was 5.79.

For `NS(=O)(=O)Oc1ccc2c(c1)C(=O)CC(c1ccccc1)O2` (centres undefined), the negative logarithm of the IC50 (pIC50) in series [1] was 5.59.

As for `NS(=O)(=O)Oc1ccc2c(=O)c(C3CCCCC3)coc2c1`, the pIC50 in series [1] is 7.30. Also, in series [2], the kinact came to 0.07 s⁻¹. The negative-log Ki (pKi) in series [3] is 5.92.

In turn, `NS(=O)(=O)Oc1ccc2oc(C3CCCCCCCCCCC3)cc(=O)c2c1` had a pIC50 in series [1] of 7.35. Moreover, in series [2], the inactivation rate constant (kinact) stood at 0.04 s⁻¹. The same compound gave a pKi in series [3] of 5.96.

`NS(=O)(=O)Oc1ccc2oc(/C=C/c3ccccc3)cc(=O)c2c1` gave a pIC50 in series [1] of 5.79.

As for `CCCCCCCCC(C)(C)c1cc(=O)c2cc(OS(N)(=O)=O)ccc2o1`, the pIC50 in series [1] is 7.11.

In turn, `NS(=O)(=O)Oc1ccc2c(c1)C(O)CC(C13CC4CC(CC(C4)C1)C3)O2` (centres undefined) had a pIC50 in series [1] of 6.54.

The compound `NS(=O)(=O)Oc1ccc2oc(C3CCCCC3)cc(=O)c2c1` gave a negative logarithm of the IC50 (pIC50) in series [1] of 7.21. In addition, the kinact in series [2] was found to be 0.035 s⁻¹. Also, the negative logarithm of the Ki (pKi) in series [3] was 6.00.

`NS(=O)(=O)Oc1ccc2c(c1)C(=O)CC(C1CCCCC1)O2` (centres undefined) had a pIC50 in series [1] of 6.55.

In the case of `NS(=O)(=O)Oc1ccc2c(=O)cc(C3CCCCC3)oc2c1`, the pIC50 in series [1] was 5.20. Also, the kinact in series [2] is 0.02 s⁻¹. Besides, the pKi in series [3] was 4.62.

Consider `CCCc1cc(=O)c2cc(OS(N)(=O)=O)ccc2o1`, for which the negative-log IC50 (pIC50) in series [1] was 6.14.

`NS(=O)(=O)Oc1ccc2c(c1)C(=O)CC(C13CC4CC(CC(C4)C1)C3)O2` (centres undefined): the negative-log IC50 (pIC50) in series [1] was 6.85. Further, in series [2], the maximal inactivation rate constant (kinact) was found to be 0.017 s⁻¹. Further, in series [3], the pKi was 5.73.

For the compound `NS(=O)(=O)Oc1ccc2sc(-c3ccccc3)cc(=O)c2c1`, the negative logarithm of the IC50 (pIC50) in series [1] is 7.21.

In series [1], `CC1(C)C(c2cc(=O)c3cc(OS(N)(=O)=O)ccc3o2)C1(C)C` showed a pIC50 of 7.35.
